Measurements: PubChem BioAssay AID624466 (The Scripps Research Institute Molecular Screening Center, 2012)
The whole screen tested about 360,000 compounds, of which about 5,400 (1.5%) were called active.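 The calls were made as follows: active = inhibition above a per-plate cutoff, the mean inhibition of test compounds on that plate plus 3 SD (cut at about 49% in these data); inactive = the rest.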 The full list was thinned out, with actives kept by preference.

target: Trace amine-associated receptor 1 (Homo sapiens) (UniProt Q96RJ0); assay: blockers of beta-PEA-driven TAAR1 calcium signal – Fluo-8 calcium fluorescence, CHO RD-HGA16 cells, primary screen (AID 624466); conditions: CHO RD-HGA16 TAAR1, Fluo-8 calcium fluorescence, antagonist; at 3 µM; active compounds read high;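 also: 0% = DMSO plus EC80 beta-PEA response and 100% = DMSO alone without agonist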
Summary of the method: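 Test system – hTAAR1-expressing CHO RD-HGA16 cells, Gα16-coupled · Reagent – β-PEA at EC80 concentration, post-compound challenge · Compound dosing – 3 µM, single point · Timing – 140 s kinetic read after compound, 140 s after agonist · Detection – Fluo-8 intracellular calcium dye fluorescence, real-time kinetic reads · Control set – DMSO and EC80 PEA controls · Repeats – n of 1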

Trace amine-associated receptor 1 (Homo sapiens), sequence (Q96RJ0 whole entry, looked up, the tested form may be a part): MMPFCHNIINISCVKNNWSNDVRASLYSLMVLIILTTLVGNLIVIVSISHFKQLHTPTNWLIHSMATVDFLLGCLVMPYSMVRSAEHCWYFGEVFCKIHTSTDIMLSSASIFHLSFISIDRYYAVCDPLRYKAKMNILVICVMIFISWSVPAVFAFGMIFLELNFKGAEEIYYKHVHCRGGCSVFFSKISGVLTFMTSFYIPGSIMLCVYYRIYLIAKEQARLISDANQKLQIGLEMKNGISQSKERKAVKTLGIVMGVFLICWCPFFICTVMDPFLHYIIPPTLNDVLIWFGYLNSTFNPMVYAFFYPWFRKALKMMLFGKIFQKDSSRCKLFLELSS

inhibition, active:
Cn1c(SCC(=O)N2CCCc3ccccc32)nc2ccccc2c1=O 59.3%
CC(=O)c1c(C)[nH]c(C(=O)COC(=O)c2cccc(S(=O)(=O)N(C)c3ccccc3)c2)c1C 81.8%
Oc1ccc(/C=N/Nc2nc(-c3ccccc3F)nc3ccccc23)c(O)c1 82.1%
O=[N+]([O-])c1ccc(N/N=C/c2ccccc2)cc1 61.6%
Oc1ccccc1N1CCN(c2ncnc3sc(-c4ccccc4)cc23)CC1 58.6%
COc1ccc(OC)c2[nH]c(=O)c(CCNC(=O)C(=O)c3c[nH]c4ccccc34)cc12 64.7%
O=C(Nc1ccccc1)c1nnsc1S(=O)(=O)c1ccc(Cl)cc1 59.8%
O=C(O)c1ccc(NC(=O)c2cn(-c3ccccc3)nc2-c2ccc(Cl)cc2)cc1 73.7%
NC(=O)C1=C[C@H](c2csc3ccccc23)C[C@H](OCc2ccc(CO)cc2)O1 49.7%
COc1ccc(S(=O)(=O)N2CCCC(C(=O)Nc3ccc(NC(=O)c4ccccn4)cc3)C2)cc1 (centres undefined) 63%
COc1ccc(-c2cc(C(=O)N(C)CC(=O)Nc3ccccc3Cl)c3ccccc3n2)cc1OC 73.2%
COc1ccc(-c2nc3cnccn3c2NC(C)(C)CC(C)(C)C)cc1O 48.6%
CN(c1ccccc1)S(=O)(=O)c1cc(C(=O)Nc2nc3ccccc3[nH]2)ccc1Cl 59%
COc1ccc(NC(=O)c2cc(-c3ccc(C)o3)nc3ccccc23)cc1 57.4%
N/C(=N\c1nc2ccccc2o1)NC(=O)C(Cc1ccccc1)N1C(=O)c2ccccc2C1=O (centres undefined) 49%
CN(C)S(=O)(=O)c1cccc(NC(=O)COC(=O)C2(c3ccccc3F)CCCC2)c1 62.5%
S=C(NCCc1ccccc1)N1CCn2cccc2C1c1ccncc1 (centres undefined) 76.5%
Cc1nc(N2CCN(c3ccccn3)CC2)c2c(C)c(C(=O)Nc3ccc(F)cc3)sc2n1 58%

inhibition, inactive:
COC(=O)c1cc2c(c3c4ccccc4n(S(=O)(=O)c4cccc(C)c4)c13)C(=O)N(Cc1ccccc1)C2 -30.3%
Cc1ccc(N/C(N)=N/c2nc(C(F)(F)F)cc(C(F)(F)F)n2)cc1 1.49%
CCOC(=O)[C@]12CCCC=C1N(CCC1=CCCCC1)C(=O)[C@H](CC(=O)NCCCCc1ccccc1)C2 -5.96%
Cc1ccc(C)c(OCCC(=O)OCC(=O)NC(=O)NCc2ccccc2)c1 -20.1%
O=C(COc1ccc(Cl)cc1)Nc1ccccc1CO 4.17%
C[C@@H]1ON(C)[C@H]2C[C@H]3c4cc(N5CCOCC5)ccc4CCN3C[C@@H]12 -3.17%
COc1ccc(CN(CC(=O)NC2CCCC2)C(=O)CCC(=O)Nc2cc(C)on2)cc1 -2.7%
CC(=O)OC[C@@H]1CN(Cc2ccccc2)C[C@H](n2cnc3c(NCc4ccco4)ncnc32)O1 -4.46%
O=C(Nc1c(Cl)c(C2CC2)nn1-c1ccccc1)C(Cl)(Cl)Cl -12.3%
O=C(O)C1C2C=CC(O2)C1C(=O)Nc1ccccn1 (centres undefined) 13.6%
COc1cccc(Cn2cc(/C=N/NC(=O)c3cc(O)cc(O)c3)c3ccccc32)c1 -11.8%
CCC(C(=O)NC(C)(C)C)n1c(-c2ccccc2)nc2ccccc21 (centres undefined) -9.33%
O=C1Nc2ccccc2C1=NN=Cc1ccco1 -11.4%
CN(C(=O)COC(=O)CCCc1c[nH]c2ccccc12)c1c(N)n(Cc2ccccc2)c(=O)[nH]c1=O 2.09%
CCC(=O)N1Cc2cc(C(=O)NCc3cccc(F)c3)nc(-c3cccc(C4=CCCC4)c3)c2[C@H]1CCO -2.34%
Nc1nc(CC(=O)CSc2ccc(Cl)cc2)nc(Nc2ccc(F)cc2)n1 -2.27%
O=C(C(=O)N1CCC(CNC(=O)c2cccnc2Cl)CC1)c1cccs1 -12.2%
COC(=O)C[C@H]1C=C[C@@H](NS(=O)(=O)c2ccc(C)cc2)[C@@H](CO)O1 -21.2%
O=C(NCCC1=CCCCC1)c1ccc(-n2cncn2)cc1 -0.95%
CCOc1cc(N2CCOCC2)c(OCC)cc1NC(=O)COC(=O)[C@H](Cc1c[nH]c2ccccc12)NC(C)=O 22.1%
COC(=O)[C@]12C[C@H](CC(=O)NCCc3ccccc3OC)C(=O)N(Cc3ccccc3)C1=C[C@H](C(C)C)O[C@@H]2C1CC1 -27.5%
CC(=O)c1ccc(NC(=O)c2cc(-c3cccs3)on2)cc1 5.25%
O=C(CN1CCN(c2ccc(O)cc2)CC1)NC1CCCc2ccccc21 (centres undefined) -0.58%
Cc1ccc(NC(=O)COC(=O)CNC(=O)c2ccc(Cl)cc2Cl)cc1S(=O)(=O)N1CCOCC1 -20.3%
O=C(NCCN1C(=O)S/C(=C\c2cccnc2)C1=O)c1cccc(OC(F)F)c1 7.53%
C[C@H](CO)N1C[C@H](C)[C@H](CN(C)C(=O)Nc2ccc(C(F)(F)F)cc2)Oc2c(NC(=O)c3ccncc3)cccc2C1=O 3.31%
COc1ccc(C(=O)NC(C)CCc2ccccc2)c(OC)c1 (centres undefined) -22.5%
COc1ccc(NC(=O)CN(C)C(=O)c2cc(C)oc2C)cc1 -28%
O=C1C(Sc2cccc(F)c2)=C[C@@]2(O)CC[C@@H](O)[C@]1(Sc1cccc(F)c1)[C@H]2O 1.99%
CCOC(=O)C(C)N(c1ccccc1Cl)S(C)(=O)=O (centres undefined) -3.03%
COC(=O)C[C@@H]1C=C[C@@H](NC(=O)c2cccnc2)[C@@H](CO)O1 -15.9%
Cc1ccc(-c2c(N)nc3ncccn23)cc1 -8.72%
FC(F)Oc1ccc(NC(=S)NCc2ccco2)cc1Cl 36.8%
O=S1(=O)c2c(cccc2N2CCCC2)O[C@H](COCc2ccccc2)CN1C1CC1 23.8%
Cc1ccc(-c2nn(-c3ccccc3)cc2C(=O)Nc2cccc(S(=O)(=O)N3CCOCC3)c2)cc1 11%
CCC(c1nnnn1Cc1ccco1)N(Cc1cc2cc(OC)ccc2[nH]c1=O)C1CCCCC1 (centres undefined) -35.8%
CCOC(=O)[C@]12CCC=C1N(Cc1ccccc1)C(=O)[C@H](CC(=O)N1CCCC1)C2 -13.9%
O=C(NNC(=O)c1ccccc1O)c1ccccc1O -13.5%
O=C(O)C1CCCN1S(=O)(=O)c1ccc(Br)cc1 (centres undefined) -6.42%
CCCCCCCC[n+]1cccc(C(=O)N2c3c(nc(N)[nH]c3=O)NC(C)C2C)c1 (centres undefined) -7.7%
Cc1ccc(C)c(N2CCN(C(=O)CCCn3c(=O)c4cccn4c4cccnc43)CC2)c1 26%
CCOC(=O)N1CCN(C(=O)C[C@H]2C[C@@]3(C(=O)OC)C(=C[C@H](C4CCCC4)O[C@@H]3C)N(Cc3ccccc3)C2=O)CC1 -6.31%
Nc1ncnc2c1ncn2C1OC(CO)CC1O (centres undefined) -14.9%
CC1=NOC(=O)/C1=C\c1ccccc1 -15%
O=C(O)CSCc1ccc(C(=O)O)o1 8.93%
C/C(=N\Nc1ccccc1)c1cccs1 8.01%
C[C@H](O)[C@@H]1C(=O)N2CCc3c([nH]c4ccccc34)[C@@H]2C[C@@H]1N(C)C(=O)Nc1ccc(F)cc1 -21.1%
COc1ccc(OC)c(Nc2nc3ccccc3n3cnnc23)c1 -3.9%
COc1cc(OC)c(N2CC(C(=O)Nc3cc(Cl)ccc3N3CCOCC3)CC2=O)cc1Cl (centres undefined) 6.19%
COc1ccccc1N1CCN(C(=O)c2ccc(NC3=NC4CS(=O)(=O)CC4S3)cc2)CC1 (centres undefined) -7.44%
Cc1cc(Br)cn2c(Cc3ccccc3C(F)(F)F)c(-c3ccc(C#N)cc3)nc12 3.16%
O=C(c1cc(-c2ccc(Cl)s2)nc2ccccc12)N1CCOCC1 23.2%
COc1cccc(OCc2cc(/C=N/NC(=O)c3nc(Cl)c(Cl)c(N)c3Cl)ccc2OC)c1 -5%
COCCNC(=S)N(C)[C@H]1C[C@H]2c3[nH]c4ccccc4c3CCN2C[C@H]1[C@H](C)O -4.21%
CCOc1ccc(C(=O)Nc2ccc(CN3CCOCC3)cc2)cc1Cl 3.95%
Cc1nn(-c2ccccc2)c(C)c1NC(=O)CCl -8.39%
O=C1C(=O)N(CCCN2CCOCC2)C(c2ccc([N+](=O)[O-])cc2)/C1=C(\O)c1ccc2c(c1)OCCO2 (centres undefined) 6.85%
CC(C)n1ncc2c(C(=O)NCc3ccccc3CN(C)C)cc(C3CC3)nc21 -19.6%
CCCC[C@@H]1CN=C(N)N1CCc1cc(C(F)(F)F)cc(C(F)(F)F)c1 0.75%
Oc1ccccc1C=NC1CCCCC1N=Cc1ccccc1O (centres undefined) 0.73%
COc1ccc(-c2cc(C(F)(F)F)nc(SCCC(=O)NCc3ccco3)n2)cc1 -2.48%
O=C(C1=C[C@H](c2coc3ccccc3c2=O)C[C@H](OCc2ccc(CO)cc2)O1)N1CCOCC1 17.7%
O=C(NCCN1CCOCC1)c1ccc2c(c1)N(Cc1cccc(Cl)c1)C(=O)c1ccccc1S2(=O)=O -0.54%
COc1ccc(NC(=O)N(C)C[C@@H]2OCCCC[C@@H](C)Oc3ccc(NC(=O)NC4CCCCC4)cc3C(=O)N([C@H](C)CO)C[C@@H]2C)cc1 2.84%
Cc1ccc(S(=O)(=O)N(c2cccc(C)c2)C2CCS(=O)(=O)C2)cc1 (centres undefined) -4.68%
O=C(NCc1cccnc1)c1ccc2nc([C@@H]3O[C@H](CO)[C@H](O)[C@H](O)[C@H]3O)[nH]c2c1 1.36%
Cc1ccc(CC2(C)C(=O)Nc3ccc(OC(F)(F)F)cc32)cc1 (centres undefined) -5.18%
COc1cccc(C=CC(=O)C=CC=Cc2ccccc2)c1 -24.3%
CCOC(=O)[C@]12CCCC=C1N(Cc1cccc3ccccc13)C(=O)[C@H](CC(=O)NCC13CC4CC(CC(C4)C1)C3)C2 -11.8%
Brc1ccc(COCCc2cn(Cc3ccccc3)c3ccccc23)cc1 -22%
Cc1ccc(C(=O)N/C(=C\c2ccc(F)cc2)C(=O)NCCN2CCOCC2)cc1 0.72%
